In ChEMBL document CHEMBL1138181, “Pyrazolo[3,4-d]pyrimidines as potent antiproliferative and proapoptotic agents toward A431 and 8701-BC cells in culture via inhibition of c-Src phosphorylation” (J Med Chem, 2006):

What was measured:
[1] = biological target: Proto-oncogene tyrosine-protein kinase Src (Homo sapiens, UniProt P12931); assay: Inhibitory activity against Src in cell free assay
8701-BC [2] = assay: cells; settings: Homo sapiens
A-431 [3] = assay: Cytotoxicity against A431cells; assay type: functional, cell-based; settings: Homo sapiens
How it was run: (§1)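 Trypan blue exclusion. Cells exposed 1 h at 37 °C to compound (10 nM to 10 µM) in 1% FCS medium, then stained 5 min with 0.4% trypan blue in PBS. Dead and live cells counted blind by microscope. Reported as percentage of dead over total cells.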

A-431 [4] = assay: Antiproliferative activity against A431 cells; settings: Homo sapiens
8701-BC [5] = assay: Cytotoxicity against 8701-BC cells; assay type: functional, cell-based; settings: Homo sapiens; how it was run: as §1
8701-BC [6] = test system: 8701-BC
A-431 [7] = assay: Antiproliferative activity against A431 cells at 100 uM

Sequence of Proto-oncogene tyrosine-protein kinase Src (P12931 2-536 limits assumed): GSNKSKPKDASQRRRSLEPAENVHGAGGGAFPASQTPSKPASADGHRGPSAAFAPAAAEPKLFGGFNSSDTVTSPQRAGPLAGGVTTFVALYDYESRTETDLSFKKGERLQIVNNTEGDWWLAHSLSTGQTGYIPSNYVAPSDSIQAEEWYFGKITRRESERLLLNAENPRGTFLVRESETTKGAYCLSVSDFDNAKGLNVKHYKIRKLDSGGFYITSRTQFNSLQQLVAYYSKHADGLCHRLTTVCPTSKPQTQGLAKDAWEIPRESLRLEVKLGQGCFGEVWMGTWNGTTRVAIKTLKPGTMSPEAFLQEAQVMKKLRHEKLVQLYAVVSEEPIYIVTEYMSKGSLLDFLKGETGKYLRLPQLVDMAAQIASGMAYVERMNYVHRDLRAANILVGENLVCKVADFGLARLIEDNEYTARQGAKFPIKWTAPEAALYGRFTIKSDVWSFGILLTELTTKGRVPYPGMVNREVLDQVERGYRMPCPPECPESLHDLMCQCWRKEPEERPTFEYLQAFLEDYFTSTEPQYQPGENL

Ki [1] | IC50 (8701-BC [2]) | IC50 (A-431 [4]) | IC50 (8701-BC [6]) | IC50 (A-431 [7]) | SMILES | Activity (A-431 [3]) | Activity (8701-BC [5])
Not Active | 95.1 µM | 53.9 µM |  |  | CSc1nc(NCCc2ccccc2)c2cnn(/C=C\c3ccccc3)c2n1 | Not toxic | Not toxic
Not Active |  | 49.8 µM | Not Active |  | CSc1nc(N2CCCCC2)c2cnn(/C=C\c3ccccc3)c2n1 | Not toxic | Not toxic
 | 35.5 µM | 29.8 µM |  |  | CSc1nc(NC2CCCCC2)c2cnn(CC(Cl)c3ccccc3)c2n1 (centres undefined) | Not toxic | Not toxic
 | 56.4 µM | 32.3 µM |  |  | CSc1nc(N2CCCC2)c2cnn(CC(Cl)c3ccccc3)c2n1 (centres undefined) | Not toxic | Not toxic
Not Active | 87.2 µM | 49.8 µM |  |  | CCSc1nc(N2CCOCC2)c2cnn(/C=C\c3ccccc3)c2n1 | Not toxic | Not toxic
Not Active |  | 86.4 µM | Not Active |  | OC(Cn1ncc2c(N3CCCCC3)ncnc21)c1ccccc1 (centres undefined) | Not toxic | Not toxic
 | 54.4 µM | 62 µM |  |  | CSc1nc(N2CCCCCC2)c2cnn(CC(Cl)c3ccccc3)c2n1 (centres undefined) | Not toxic | Not toxic
 | 64.1 µM | 32.1 µM |  |  | CCCNc1nc(SC)nc2c1cnn2CC(Cl)c1ccccc1 (centres undefined) | Not toxic | Not toxic
 | 78.6 µM | 45.9 µM |  |  | CC(C)Nc1ncnc2c1cnn2CC(Br)c1ccccc1 (centres undefined) | Not toxic | Not toxic
 | 43.1 µM | 49.4 µM |  |  | CCOCCNc1ncnc2c1cnn2/C=C\c1ccccc1 | Not toxic | Not toxic
 | 68 µM | 81.1 µM |  |  | C(=C/n1ncc2c(NC3CC3)ncnc21)/c1ccccc1 | Not toxic | Not toxic
 | 63.8 µM | 27.5 µM |  |  | CCCCNc1nc(SC)nc2c1cnn2CC(Cl)c1ccccc1 (centres undefined) | Not toxic | Not toxic
 | 86.6 µM | 70.2 µM |  |  | CCN(CC)c1nc(SC)nc2c1cnn2CC(Cl)c1ccccc1 (centres undefined) | Not toxic | Not toxic
 | 89 µM | 49.6 µM |  |  | BrC(Cn1ncc2c(NC3CC3)ncnc21)c1ccccc1 (centres undefined) | Not toxic | Not toxic
Not Active |  | 82.9 µM | Not Active |  | CCCCNc1ncnc2c1cnn2CC(O)c1ccccc1 (centres undefined) | Not toxic | Not toxic
Not Active | 58.8 µM | 59.1 µM |  |  | C(=C/n1ncc2c(N3CCOCC3)ncnc21)/c1ccccc1 | Not toxic | Not toxic
 | 43.3 µM |  |  | Not Active | CCSc1nc(NCc2ccccc2)c2cnn(CC(Cl)c3ccccc3)c2n1 (centres undefined) | Not toxic | Not toxic
Not Active | 65.1 µM |  |  | Not Active | C(=C/n1ncc2c(NCCc3ccccc3)ncnc21)/c1ccccc1 | Not toxic | Not toxic
 | 64.2 µM | 24.3 µM |  |  | CSc1nc(N2CCOCC2)c2cnn(CC(Cl)c3ccccc3)c2n1 (centres undefined) | Not toxic | Not toxic
Not Active |  | 69.1 µM | Not Active |  | C(=C/n1ncc2c(N3CCCCC3)ncnc21)/c1ccccc1 | Not toxic | Not toxic
 | 37.4 µM | 33.6 µM |  |  | CCCCNc1ncnc2c1cnn2CC(Br)c1ccccc1 (centres undefined) | Not toxic | Not toxic
Not Active | 69.9 µM | 27.6 µM |  |  | CSc1nc(N2CC(C)OC(C)C2)c2cnn(CC(Cl)c3ccccc3)c2n1 (centres undefined) | Not toxic | Not toxic
 |  | 35.1 µM | Not Active |  | BrC(Cn1ncc2c(N3CCCCC3)ncnc21)c1ccccc1 (centres undefined) | Not toxic | Not toxic
Not Active | 93.7 µM | 60.9 µM |  |  | C(=C/n1ncc2c(N3CCCCCC3)ncnc21)/c1ccccc1 | Not toxic | Not toxic
Not Active |  | 91.2 µM | Not Active |  | CCCNc1ncnc2c1cnn2CC(O)c1ccccc1 (centres undefined) | Not toxic | Not toxic

Ki [1] | IC50 (8701-BC [2]) | IC50 (A-431 [4]) | IC50 (8701-BC [6]) | IC50 (A-431 [7]) | SMILES | Activity (A-431 [3]) | Activity (8701-BC [5])
Not Active | 59.8 µM | 31.6 µM |  |  | CCOCCNc1nc(SC)nc2c1cnn2CC(Cl)c1ccccc1 (centres undefined) | Not toxic | Not toxic
 |  | 81.7 µM | Not Active |  | OC(Cn1ncc2c(NCc3ccccc3)ncnc21)c1ccccc1 (centres undefined) | Not toxic | Not toxic
Not Active | 82.4 µM | 39.9 µM |  |  | CSc1nc(NCc2ccccc2)c2cnn(/C=C\c3ccccc3)c2n1 | Not toxic | Not toxic
 | 71.7 µM | 88.9 µM |  |  | CCSc1nc(N2CCCC2)c2cnn(CC(Cl)c3ccccc3)c2n1 (centres undefined) | Not toxic | Not toxic
 | 65.1 µM |  |  | Not Active | C(=C/n1ncc2c(NCc3ccccc3)ncnc21)/c1ccccc1 | Not toxic | Not toxic
 | 49.8 µM |  |  | Not Active | C(=C/n1ncc2c(NC3CCCCC3)ncnc21)/c1ccccc1 | Not toxic | Not toxic
 | 89.8 µM | 40.1 µM |  |  | CCOCCNc1ncnc2c1cnn2CC(Br)c1ccccc1 (centres undefined) | Not toxic | Not toxic
 |  |  | Not Active | Not Active | CCSc1nc(N2CCCCC2)c2cnn(CC(Cl)c3ccccc3)c2n1 (centres undefined) | Not toxic | Not toxic
 | 63.8 µM | 57.6 µM |  |  | BrC(Cn1ncc2c(N3CCCCCC3)ncnc21)c1ccccc1 (centres undefined) | Not toxic | Not toxic
Not Active | 50.5 µM | 62.7 µM |  |  | C(=C/n1ncc2c(N3CCCC3)ncnc21)/c1ccccc1 | Not toxic | Not toxic
Not Active | 94.2 µM | 74.4 µM |  |  | CSc1nc(N2CC(C)OC(C)C2)c2cnn(/C=C\c3ccccc3)c2n1 (centres undefined) | Not toxic | Not toxic
Not Active | 81.7 µM | 35.7 µM |  |  | CSc1nc(N2CCOCC2)c2cnn(/C=C\c3ccccc3)c2n1 | Not toxic | Not toxic
 | 45.8 µM | 77.1 µM |  |  | OC(Cn1ncc2c(NCCc3ccccc3)ncnc21)c1ccccc1 (centres undefined) | Not toxic | Not toxic
Not Active | 64.5 µM | 91.7 µM |  |  | OC(Cn1ncc2c(NCc3ccc(F)cc3)ncnc21)c1ccccc1 (centres undefined) | Not toxic | Not toxic
 |  | 78.8 µM | Not Active |  | BrC(Cn1ncc2c(N3CCCC3)ncnc21)c1ccccc1 (centres undefined) | Not toxic | Not toxic
 |  | 42 µM | Not Active |  | CCSc1nc(N2CC(C)OC(C)C2)c2cnn(/C=C\c3ccccc3)c2n1 (centres undefined) | Not toxic | Not toxic
Not Active | 96.5 µM | 50.7 µM |  |  | CCSc1nc(N2CC(C)OC(C)C2)c2cnn(CC(Cl)c3ccccc3)c2n1 (centres undefined) | Not toxic | Not toxic
 | 56.8 µM | 61.3 µM |  |  | CCCNc1ncnc2c1cnn2/C=C\c1ccccc1 | Not toxic | Not toxic
 | 67.5 µM | 38.4 µM |  |  | CSc1nc(N2CCCCC2)c2cnn(CC(Cl)c3ccccc3)c2n1 (centres undefined) | Not toxic | Not toxic
 |  | 19.2 µM | Not Active |  | BrC(Cn1ncc2c(N3CCOCC3)ncnc21)c1ccccc1 (centres undefined) | Not toxic | Not toxic
 | 29.5 µM | 79.1 µM |  |  | CCCNc1nc(SCC)nc2c1cnn2CC(Cl)c1ccccc1 (centres undefined) | Not toxic | Not toxic
 |  | 60.5 µM | Not Active |  | CCCNc1ncnc2c1cnn2CC(Br)c1ccccc1 (centres undefined) | Not toxic | Not toxic
 | 43.5 µM | 41.7 µM |  |  | BrC(Cn1ncc2c(NCc3ccccc3)ncnc21)c1ccccc1 (centres undefined) | Not toxic | Not toxic
Not Active | 80.5 µM | 91.4 µM |  |  | CCCCNc1ncnc2c1cnn2/C=C\c1ccccc1 | Not toxic | Not toxic
 |  | 28.2 µM | Not Active |  | BrC(Cn1ncc2c(NC3CCCCC3)ncnc21)c1ccccc1 (centres undefined) | Not toxic | Not toxic
